Data taken from ChEMBL document CHEMBL5058577, “EUbOPEN Chemogenomics Library 2 (Multiplex)” (2022).

System: U2OS
Experiment: Multiplex assay against U2OS
Type: toxicity, cell-based
Settings: human
Outline: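 Imaging took place on a CQ1 microscope at 37°C and 5% CO2 once compound had been added to live cells stained at seeding with Hoechst33342, BioTracker Green Microtubule Cytoskeleton Dye, MitoTracker Red and Annexin V Alexa Fluor 680. CellPathfinder machine-learning gating classed cells as Hoechst high-intensity objects or normal cells, classed normal cells as having healthy, pyknosed or fragmented nuclei, and classed pyknosed cells as mitotic or apoptotic. Tubulin, mitochondrial-mass and membrane-permeability phenotypes are per cents of the healthy-nucleus cells.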

[1] = 12 h, 1 µM, compound concentration 1 uM, replicate 1
[2] = 12 h, 1 µM, compound concentration 1 uM, replicate 2
[3] = 12 h, 10 µM, compound concentration 10 uM, replicate 1
[4] = 12 h, 10 µM, compound concentration 10 uM, replicate 2
[5] = 24 h, 1 µM, compound concentration 1 uM, replicate 1
[6] = 24 h, 1 µM, compound concentration 1 uM, replicate 2
[7] = 24 h, 10 µM, compound concentration 10 uM, replicate 1
[8] = 24 h, 10 µM, compound concentration 10 uM, replicate 2
[9] = 48 h, 1 µM, compound concentration 1 uM, replicate 1
[10] = 48 h, 1 µM, compound concentration 1 uM, replicate 2
[11] = 48 h, 10 µM, compound concentration 10 uM, replicate 1
[12] = 48 h, 10 µM, compound concentration 10 uM, replicate 2

## CC(C)(O)C(=O)N1CCN(c2ccc(C(F)(F)F)c(C3=C(c4c[nH]c5ccccc45)C(=O)NC3=O)c2)CC1
[1]
  Population Apoptotic (%): 88%
  Population Fragmented Nuclei (%): 29%
  Population Healthy Nuclei (%): 63%
  Population Hoechst High Intensity Objects (%): 3%
  Population Membrane Permeable-Phenotype (%): 5%
  Population Mitochondria Different-Phenotype (%): 2%
  Population Mitotic Cells (%): 11%
  Population Normal (%): 96%
  Population Pyknosed Nuclei (%): 7%
  Population Tubulin-Different-Phenotype (%): 3%
  Total Cell Count: 238
[2]
  Population Apoptotic (%): 92%
  Population Fragmented Nuclei (%): 14%
  Population Healthy Nuclei (%): 75%
  Population Hoechst High Intensity Objects (%): 1%
  Population Membrane Permeable-Phenotype (%): 4%
  Population Mitochondria Different-Phenotype (%): 4%
  Population Mitotic Cells (%): 7%
  Population Normal (%): 98%
  Population Pyknosed Nuclei (%): 9%
  Total Cell Count: 134
[3]
  Population Apoptotic (%): 76%
  Population Fragmented Nuclei (%): 37%
  Population Healthy Nuclei (%): 46%
  Population Hoechst High Intensity Objects (%): 6%
  Population Membrane Permeable-Phenotype (%): 39%
  Population Mitochondria Different-Phenotype (%): 23%
  Population Mitotic Cells (%): 24%
  Population Normal (%): 93%
  Population Pyknosed Nuclei (%): 16%
  Population Tubulin-Different-Phenotype (%): 30%
  Total Cell Count: 166
[4]
  Population Apoptotic (%): 50%
  Population Fragmented Nuclei (%): 6%
  Population Healthy Nuclei (%): 77%
  Population Hoechst High Intensity Objects (%): 1%
  Population Membrane Permeable-Phenotype (%): 14%
  Population Mitochondria Different-Phenotype (%): 14%
  Population Mitotic Cells (%): 50%
  Population Normal (%): 98%
  Population Tubulin-Different-Phenotype (%): 15%
  Total Cell Count: 148
[5]
  Population Apoptotic (%): 89%
  Population Fragmented Nuclei (%): 27%
  Population Healthy Nuclei (%): 61%
  Population Hoechst High Intensity Objects (%): 3%
  Population Membrane Permeable-Phenotype (%): 7%
  Population Mitochondria Different-Phenotype (%): 3%
  Population Mitotic Cells (%): 10%
  Population Normal (%): 96%
  Population Pyknosed Nuclei (%): 11%
  Population Tubulin-Different-Phenotype (%): 5%
  Total Cell Count: 263
[6]
  Population Apoptotic (%): 82%
  Population Fragmented Nuclei (%): 22%
  Population Healthy Nuclei (%): 67%
  Population Hoechst High Intensity Objects (%): 0%
  Population Membrane Permeable-Phenotype (%): 4%
  Population Mitochondria Different-Phenotype (%): 2%
  Population Mitotic Cells (%): 17%
  Population Normal (%): 100%
  Population Pyknosed Nuclei (%): 9%
  Population Tubulin-Different-Phenotype (%): 2%
  Total Cell Count: 172
[7]
  Population Apoptotic (%): 87%
  Population Fragmented Nuclei (%): 48%
  Population Healthy Nuclei (%): 27%
  Population Hoechst High Intensity Objects (%): 6%
  Population Membrane Permeable-Phenotype (%): 11%
  Population Mitochondria Different-Phenotype (%): 34%
  Population Mitotic Cells (%): 12%
  Population Normal (%): 93%
  Population Pyknosed Nuclei (%): 24%
  Population Tubulin-Different-Phenotype (%): 15%
  Total Cell Count: 172
[8]
  Population Apoptotic (%): 70%
  Population Fragmented Nuclei (%): 16%
  Population Healthy Nuclei (%): 53%
  Population Hoechst High Intensity Objects (%): 2%
  Population Membrane Permeable-Phenotype (%): 15%
  Population Mitochondria Different-Phenotype (%): 24%
  Population Mitotic Cells (%): 29%
  Population Normal (%): 97%
  Population Pyknosed Nuclei (%): 29%
  Population Tubulin-Different-Phenotype (%): 11%
  Total Cell Count: 152
[9]
  Population Apoptotic (%): 95%
  Population Fragmented Nuclei (%): 21%
  Population Healthy Nuclei (%): 65%
  Population Hoechst High Intensity Objects (%): 3%
  Population Membrane Permeable-Phenotype (%): 6%
  Population Mitochondria Different-Phenotype (%): 4%
  Population Mitotic Cells (%): 4%
  Population Normal (%): 96%
  Population Pyknosed Nuclei (%): 12%
  Population Tubulin-Different-Phenotype (%): 5%
  Total Cell Count: 377
[10]
  Population Apoptotic (%): 85%
  Population Fragmented Nuclei (%): 17%
  Population Healthy Nuclei (%): 73%
  Population Hoechst High Intensity Objects (%): 1%
  Population Membrane Permeable-Phenotype (%): 7%
  Population Mitochondria Different-Phenotype (%): 3%
  Population Mitotic Cells (%): 14%
  Population Normal (%): 98%
  Population Pyknosed Nuclei (%): 9%
  Population Tubulin-Different-Phenotype (%): 2%
  Total Cell Count: 233
[11]
  Population Apoptotic (%): 95%
  Population Fragmented Nuclei (%): 57%
  Population Healthy Nuclei (%): 11%
  Population Hoechst High Intensity Objects (%): 14%
  Population Membrane Permeable-Phenotype (%): 27%
  Population Mitochondria Different-Phenotype (%): 16%
  Population Mitotic Cells (%): 4%
  Population Normal (%): 85%
  Population Pyknosed Nuclei (%): 30%
  Population Tubulin-Different-Phenotype (%): 11%
  Total Cell Count: 177
[12]
  Population Apoptotic (%): 96%
  Population Fragmented Nuclei (%): 31%
  Population Healthy Nuclei (%): 27%
  Population Hoechst High Intensity Objects (%): 7%
  Population Membrane Permeable-Phenotype (%): 17%
  Population Mitochondria Different-Phenotype (%): 14%
  Population Mitotic Cells (%): 3%
  Population Normal (%): 92%
  Population Pyknosed Nuclei (%): 41%
  Population Tubulin-Different-Phenotype (%): 17%
  Total Cell Count: 163

## Cc1sc2c(c1C)C(c1ccc(Cl)cc1)=N[C@H](CC(=O)OC(C)(C)C)c1nnc(C)n1-2
[1]
  Population Apoptotic (%): 81%
  Population Fragmented Nuclei (%): 28%
  Population Healthy Nuclei (%): 63%
  Population Hoechst High Intensity Objects (%): 2%
  Population Membrane Permeable-Phenotype (%): 7%
  Population Mitochondria Different-Phenotype (%): 4%
  Population Mitotic Cells (%): 18%
  Population Normal (%): 97%
  Population Pyknosed Nuclei (%): 8%
  Population Tubulin-Different-Phenotype (%): 4%
  Total Cell Count: 256
[2]
  Population Apoptotic (%): 71%
  Population Fragmented Nuclei (%): 16%
  Population Healthy Nuclei (%): 77%
  Population Hoechst High Intensity Objects (%): 4%
  Population Mitochondria Different-Phenotype (%): 2%
  Population Mitotic Cells (%): 28%
  Population Normal (%): 95%
  Population Pyknosed Nuclei (%): 6%
  Total Cell Count: 120
[3]
  Population Apoptotic (%): 51%
  Population Fragmented Nuclei (%): 32%
  Population Healthy Nuclei (%): 56%
  Population Hoechst High Intensity Objects (%): 2%
  Population Membrane Permeable-Phenotype (%): 42%
  Population Mitochondria Different-Phenotype (%): 35%
  Population Mitotic Cells (%): 48%
  Population Normal (%): 97%
  Population Pyknosed Nuclei (%): 11%
  Population Tubulin-Different-Phenotype (%): 39%
  Total Cell Count: 240
[4]
  Population Apoptotic (%): 90%
  Population Fragmented Nuclei (%): 22%
  Population Healthy Nuclei (%): 68%
  Population Hoechst High Intensity Objects (%): 0%
  Population Membrane Permeable-Phenotype (%): 13%
  Population Mitochondria Different-Phenotype (%): 24%
  Population Mitotic Cells (%): 10%
  Population Normal (%): 100%
  Population Pyknosed Nuclei (%): 8%
  Population Tubulin-Different-Phenotype (%): 11%
  Total Cell Count: 118
[5]
  Population Apoptotic (%): 77%
  Population Fragmented Nuclei (%): 22%
  Population Healthy Nuclei (%): 69%
  Population Hoechst High Intensity Objects (%): 0%
  Population Membrane Permeable-Phenotype (%): 5%
  Population Mitochondria Different-Phenotype (%): 1%
  Population Mitotic Cells (%): 22%
  Population Normal (%): 99%
  Population Pyknosed Nuclei (%): 7%
  Population Tubulin-Different-Phenotype (%): 1%
  Total Cell Count: 280
[6]
  Population Apoptotic (%): 75%
  Population Fragmented Nuclei (%): 20%
  Population Healthy Nuclei (%): 70%
  Population Hoechst High Intensity Objects (%): 3%
  Population Mitochondria Different-Phenotype (%): 2%
  Population Mitotic Cells (%): 25%
  Population Normal (%): 96%
  Population Pyknosed Nuclei (%): 8%
  Population Tubulin-Different-Phenotype (%): 2%
  Total Cell Count: 149
[7]
  Population Apoptotic (%): 83%
  Population Fragmented Nuclei (%): 29%
  Population Healthy Nuclei (%): 57%
  Population Hoechst High Intensity Objects (%): 2%
  Population Membrane Permeable-Phenotype (%): 17%
  Population Mitochondria Different-Phenotype (%): 17%
  Population Mitotic Cells (%): 16%
  Population Normal (%): 97%
  Population Pyknosed Nuclei (%): 13%
  Population Tubulin-Different-Phenotype (%): 8%
  Total Cell Count: 280
[8]
  Population Apoptotic (%): 76%
  Population Fragmented Nuclei (%): 24%
  Population Healthy Nuclei (%): 65%
  Population Hoechst High Intensity Objects (%): 0%
  Population Membrane Permeable-Phenotype (%): 7%
  Population Mitochondria Different-Phenotype (%): 25%
  Population Mitotic Cells (%): 23%
  Population Normal (%): 99%
  Population Pyknosed Nuclei (%): 10%
  Population Tubulin-Different-Phenotype (%): 3%
  Total Cell Count: 130
[9]
  Population Apoptotic (%): 77%
  Population Fragmented Nuclei (%): 20%
  Population Healthy Nuclei (%): 72%
  Population Hoechst High Intensity Objects (%): 1%
  Population Membrane Permeable-Phenotype (%): 5%
  Population Mitochondria Different-Phenotype (%): 2%
  Population Mitotic Cells (%): 22%
  Population Normal (%): 98%
  Population Pyknosed Nuclei (%): 6%
  Population Tubulin-Different-Phenotype (%): 2%
  Total Cell Count: 415
[10]
  Population Apoptotic (%): 96%
  Population Fragmented Nuclei (%): 21%
  Population Healthy Nuclei (%): 64%
  Population Hoechst High Intensity Objects (%): 3%
  Population Membrane Permeable-Phenotype (%): 7%
  Population Mitochondria Different-Phenotype (%): 7%
  Population Mitotic Cells (%): 3%
  Population Normal (%): 96%
  Population Pyknosed Nuclei (%): 14%
  Population Tubulin-Different-Phenotype (%): 5%
  Total Cell Count: 228
[11]
  Population Apoptotic (%): 86%
  Population Fragmented Nuclei (%): 23%
  Population Healthy Nuclei (%): 57%
  Population Hoechst High Intensity Objects (%): 2%
  Population Membrane Permeable-Phenotype (%): 11%
  Population Mitochondria Different-Phenotype (%): 7%
  Population Mitotic Cells (%): 13%
  Population Normal (%): 97%
  Population Pyknosed Nuclei (%): 18%
  Population Tubulin-Different-Phenotype (%): 5%
  Total Cell Count: 342
[12]
  Population Apoptotic (%): 89%
  Population Fragmented Nuclei (%): 20%
  Population Healthy Nuclei (%): 68%
  Population Hoechst High Intensity Objects (%): 1%
  Population Mitochondria Different-Phenotype (%): 8%
  Population Mitotic Cells (%): 10%
  Population Normal (%): 98%
  Population Pyknosed Nuclei (%): 11%
  Population Tubulin-Different-Phenotype (%): 3%
  Total Cell Count: 174
